What was measured:
[1] = test system: Human immunodeficiency virus 1; assay: Antiviral activity against ENV pseudotyped HIV1 B41 infected in human U87 cells expressing CD4/CCR5 pretreated with virus for 72 hrs followed by infection of cells measured after 48 hrs by luciferase reporter gene assay; assay type: functional, organism-based; details: Human immunodeficiency virus 1, B41, U-87 MG
Procedure, shortened: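 Late-stage assay. B41 Env-pseudotyped luciferase viruses are produced in 293T cells with compound (100 μM to 0.01 μM, equal DMSO) or DMSO vehicle for 72 h at 37°C. Supernatants are clarified, filtered, freeze-thawed once, diluted ten-fold and used to infect U87.CD4.CCR5 cells for 48 h at 37°C. Lysate luciferase is normalized to virus made in vehicle-treated cells.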

[2] = test system: Human immunodeficiency virus 1; assay: Antiviral activity against ENV pseudotyped HIV1 B41 infected in human U87 cells expressing CD4/CCR5 measured after 48 hrs by luciferase reporter gene assay; assay type: functional, organism-based; details: Human immunodeficiency virus 1, B41, U-87 MG
Procedure, shortened: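 Early-stage single-round assay. U87.CD4.CCR5 target cells, 1.2×10^4 cells/well, are seeded and left 24 h at 37°C. Single-round HIV-1 B41 Env-pseudotyped firefly luciferase virus, produced in HEK293T without compound, is mixed with compound or DMSO vehicle and added to the cells. After 48 h at 37°C the cells are lysed, freeze-thawed and read for luciferase. IC50 from 3 parallel tests.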

[3] = test system: Human immunodeficiency virus 1; assay: Antiviral activity against Human immunodeficiency virus 1 NL4-3 infected in human MT4 cells assessed as protection against virus-induced cytopathic effect after 2 days by bright-glo luciferase reporter gene assay; assay type: functional, organism-based
Procedure, shortened: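 MT-4 cells are infected with 200 TCID50 of HIV-1 NL4-3 over a range of compound concentrations, allowing multiple rounds of infection. After two days the medium is removed and Bright-Glo luminescence is read. […] At least triplicate; mean ± SD of at least two parallel tests.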

U-87 MG = assay: Cytotoxicity against human U87 cells expressing CD4/CCR5; assay type: cell-based; details: u-87mg atcc
MT4 = assay: Cytotoxicity against human MT4 cells assessed as reduction in cell viability after 24 hrs by CytoTox-Glo cytotoxicity assay; assay type: cell-based; details: mt4, 24 h
Procedure, shortened: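 Uninfected MT-4 cells were cultured for 1 day with various compound concentrations, in parallel with the antiviral assays. Percent viable cells was read by the CytoTox-Glo kit following the manufacturer's protocol. […] Each value was run in at least triplicate and averaged from at least four independent experiments.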

[4] = Therapeutic index, ratio of CC50 for human U87 cells to IC50 for ENV pseudotyped HIV1 B41 infected in human U87 cells expressing CD4/CCR5; assay type: toxicity, cell-based; details: read-out: Ratio CC50/IC50
[5] = target: T1, Structural capsid protein (Human immunodeficiency virus 1, UniProt Q76129); assay: Binding affinity to HIV1 NL4-3 monomeric capsid protein by surface plasmon resonance
T1 sequence (Q76129 whole entry): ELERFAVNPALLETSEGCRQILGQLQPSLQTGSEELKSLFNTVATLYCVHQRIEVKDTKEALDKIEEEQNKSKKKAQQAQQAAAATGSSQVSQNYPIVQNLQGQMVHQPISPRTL
Procedure, shortened: (§1)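 SPR at 25°C. HIV-1 NL4-3 CA constructs are amine-coupled at 100 µg/ml in 10 mM sodium acetate, pH 5.0, onto an EDC/sulfo-NHS-activated GLH chip, then ethanolamine-capped. Compound serial dilutions in PBS, 3% DMSO, 0.005% polysorbate 20, pH 7.4 are injected at 100 µl/min with 1 min association and up to 5 min dissociation. Reference-subtracted; KD by equilibrium analysis, at least three experiments.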

[6] = Selectivity index, ratio of CC50 for human MT4 cells to EC50 for Human immunodeficiency virus 1 NL4-3 infected in human MT4 cells; assay type: toxicity, cell-based; details: read-out: Ratio CC50/EC50
Procedure, shortened: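 SI is CC50/EC50, both measured in MT-4 cells. For EC50, 200 TCID50 of NL4-3 infected MT-4 cells over multiple rounds in the presence of various compound concentrations. […] CC50 came from a 1-day CytoTox-Glo viability assay on uninfected cells.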

[7] = target: T1, Structural capsid protein; assay: Binding affinity to HIV1 NL4-3 N-terminal domain capsid protein by surface plasmon resonance; procedure, shortened: as §1
[8] = target: T1, Structural capsid protein; assay: Binding affinity to HIV1 NL4-3 hexameric capsid protein by surface plasmon resonance; procedure, shortened: as §1
[9] = test system: Human immunodeficiency virus 1; assay: Antiviral activity against Human immunodeficiency virus 1 3B infected in human MT4 cells assessed as inhibition of virus-induced cytopathic effect at 2 uM after 5 days by CellTiter-Glo assay relative to control; assay type: functional; details: MT4, 120 h
[10] = Cytotoxicity against human MT2 cells after 4 days by XTT assay; assay type: cell-based
[11] = test system: Human immunodeficiency virus 1; assay: Antiviral activity against Human immunodeficiency virus 1 NL4-3 infected in human MT2 cells measured 4 to 5 days post infection by luciferase reporter gene assay; assay type: functional, organism-based; details: Human immunodeficiency virus 1, NL4-3, MT2
[12] = Human immunodeficiency virus 1, NL4-3, MT4, 48 h, read-out: EC50

Row | Structure (SMILES) | EC50 [3, 12] | CC50 (MT4; read-out: CC50) | selectivity ratio [6] | also measured
1 | Cc1[nH]c2ccccc2c1CC(=O)N[C@@H](Cc1ccccc1)C(=O)N(C)c1ccccc1 | 5.95 µM | > 70.5 µM | – | IC50 [1]: 8.3 µM; IC50 [2]: 0.1 µM; CC50 (U-87 MG): 73 µM
2 | COc1ccc(N(C)C(=O)[C@H](Cc2ccccc2)NC(=O)c2cn(Cc3ccccc3Cl)nn2)cc1 | > 19.8 µM | > 19.8 µM | – | –
3 | COc1ccc(N(C)C(=O)[C@H](Cc2ccccc2)NC(=O)c2cn(Cc3ccc4ccccc4c3)nn2)cc1 | 4.33 µM | > 57.7 µM | > 13.3 | selectivity ratio [4]: 2.8; IC50 [1]: 31 µM; Kd [5]: 14 µM; IC50 [2]: 7 µM; CC50 (U-87 MG): 54.8 µM; Kd [7]: 32.7 µM; Kd [8]: 11 µM
4 | COc1ccc(N(C)C(=O)[C@H](Cc2ccccc2)NC(=O)c2cn(CS(=O)(=O)c3ccccc3)nn2)cc1 | – | > 18.7 µM | – | EC50 ([3]; mt4): Not Active
5 | COc1ccc(N(C)C(=O)[C@H](Cc2ccccc2)NC(=O)c2cn(Cc3cccc([N+](=O)[O-])c3)nn2)cc1 | – | – | – | EC50 ([3]; mt4): Not Active; CC50 (MT4): Not Active
6 | COc1ccc(N(C)C(=O)[C@H](Cc2ccccc2)NC(=O)c2cn(C[S+]([O-])c3ccccc3)nn2)cc1 (some centres not stated) | 6.65 µM | > 19.3 µM | > 2.91 | Kd [5]: 12.7 µM; Kd [7]: 28.2 µM; Kd [8]: 93.3 µM
7 | COc1ccc(N(C)C(=O)[C@H](Cc2ccccc2)NC(=O)c2cn(Cc3ccccc3C)nn2)cc1 | 8 µM | > 20.7 µM | > 2.58 | –
8 | COc1ccc(N(C)C(=O)[C@H](Cc2ccccc2)NC(=O)c2cn(Cc3cccc(Cl)c3)nn2)cc1 | – | – | – | EC50 ([3]; mt4): Not Active; CC50 (MT4): Not Active
9 | COC(=O)c1cccc(-n2cc(C(=O)N[C@@H](Cc3ccccc3)C(=O)N(C)c3ccc(OC)cc3)nn2)c1 | 6.91 µM | > 19.5 µM | > 2.82 | –
10 | COc1ccc(N(C)C(=O)[C@H](Cc2ccccc2)NC(=O)c2cn(Cc3ccccc3[N+](=O)[O-])nn2)cc1 | 10.2 µM | > 19.4 µM | > 1.91 | –
11 | COc1ccc(N(C)C(=O)[C@H](Cc2ccccc2)NC(=O)c2cn(Cc3cccc4ccccc34)nn2)cc1 | > 19.2 µM | > 19.2 µM | – | –
12 | COc1ccc(N(C)C(=O)[C@H](Cc2ccccc2)NC(=O)Cn2nc(C(F)(F)F)c3c2CCCC3)cc1 | – | – | – | inhibition at 2 µM [9]: 100%
13 | COc1ccc(N(C)C(=O)[C@H](Cc2ccccc2)NC(=O)c2cn(Cc3ccccc3C#N)nn2)cc1 | > 21.5 µM | > 21.5 µM | – | –
14 | COc1ccc(N(C)C(=O)[C@H](Cc2ccccc2)NC(=O)NS(=O)(=O)N2CCCc3ccccc32)cc1 | – | – | – | CC50 at 96 h [10]: 33.3 µM; EC50 [11]: 0.11 µM
15 | COc1ccc(N(C)C(=O)[C@H](Cc2ccccc2)NC(=O)c2cn(Cc3ccc(C)cc3)nn2)cc1 | – | – | – | EC50 ([3]; mt4): Not Active; CC50 (MT4): Not Active
16 | COc1ccc(N(C)C(=O)[C@H](Cc2ccccc2)NC(=O)c2cn(Cc3ccc([N+](=O)[O-])cc3)nn2)cc1 | > 19.4 µM | > 19.4 µM | – | –
17 | COc1ccc(N(C)C(=O)[C@H](Cc2ccccc2)NC(=O)c2cn(CSc3ccccc3)nn2)cc1 | – | – | – | EC50 ([3]; mt4): Not Active; CC50 (MT4): Not Active
18 | COc1ccc(N(C)C(=O)[C@H](Cc2ccccc2)NC(=O)c2cn(Cc3cccc(C)c3)nn2)cc1 | – | – | – | EC50 ([3]; mt4): Not Active; CC50 (MT4): Not Active
19 | COc1ccc(N(C)C(=O)[C@H](Cc2ccccc2)NC(=O)c2cn(C3CC(n4cc(C)c(=O)[nH]c4=O)OC3CO)nn2)cc1 (some centres not stated) | 10.5 µM | > 16.6 µM | > 1.59 | –
20 | COc1ccc(N(C)C(=O)[C@H](Cc2ccccc2)NC(=O)c2cn(Cc3ccc(Cl)cc3)nn2)cc1 | > 19.8 µM | > 19.8 µM | – | –
21 | COc1ccc(N(C)C(=O)[C@H](Cc2ccccc2)NC(=O)c2cn(-c3ccc4c(c3)OCO4)nn2)cc1 | 14.9 µM | > 20 µM | > 1.34 | –
22 | COc1ccc(N(C)C(=O)[C@H](Cc2ccccc2)NC(=O)c2cn(Cc3cccc(C#N)c3)nn2)cc1 | 9.11 µM | > 21.5 µM | > 2.36 | –
23 | COc1ccc(N(C)C(=O)[C@H](Cc2ccccc2)NC(=O)c2cn(Cc3ccc(C#N)cc3)nn2)cc1 | 8.98 µM | > 21.5 µM | > 2.4 | –
